# In publication PMC11052883 (Clinical Pharmacokinetics, 2024):
# Several values for one entry are separate records, joined by “and”; a condition that tells them apart may be missing. Equal values may be shown once. Square brackets hold non-standard residues; d marks the D form. Peptide text beside a SMILES is read from it. * marks the point of attachment. Dolaproine = CO[C@@H]([C@@H]1CCCN1)[C@@H](C)C(=O)O; Dil = CC[C@H](C)[C@H](NC)[C@@H](CC(=O)O)OC; X1 = C[C@@H](N*)[C@@H](O)c1ccccc1; NMeV = CN[C@H](C(=O)O)C(C)C
# How the values were obtained:
# [1] = Population PK analysis of five clinical studies; assay type: in vivo, human; conditions: enfortumab vedotin 0.5–1.25 mg/kg
# [2] = Population PK: effect of mild hepatic impairment on model-predicted exposures; assay type: in vivo, human; conditions: mild hepatic impairment compared with normal hepatic function
# CYP3A = conditions: when administered as part of an ADC; cited from earlier work
# OCT1 = conditions: in vitro, clinically relevant concentrations; cited from earlier work
# [3] = MMAE given as brentuximab vedotin; cited from earlier work
# QTcF interval [4] = conditions: cited from earlier work; for Cmax geometric mean: EV-102, after third dose, cycle 1 day 15, 1.25 mg/kg
# OATP1B3 = conditions: in vitro, cited from earlier work
# [5] = molecular target: human ether-a-go-go–related (hERG) channel (Homo sapiens, UniProt Q12809); assay: hERG channel inhibition, whole-cell voltage clamp; assay type: cell-based
# human ether-a-go-go–related (hERG) channel, sequence (Q12809 whole entry): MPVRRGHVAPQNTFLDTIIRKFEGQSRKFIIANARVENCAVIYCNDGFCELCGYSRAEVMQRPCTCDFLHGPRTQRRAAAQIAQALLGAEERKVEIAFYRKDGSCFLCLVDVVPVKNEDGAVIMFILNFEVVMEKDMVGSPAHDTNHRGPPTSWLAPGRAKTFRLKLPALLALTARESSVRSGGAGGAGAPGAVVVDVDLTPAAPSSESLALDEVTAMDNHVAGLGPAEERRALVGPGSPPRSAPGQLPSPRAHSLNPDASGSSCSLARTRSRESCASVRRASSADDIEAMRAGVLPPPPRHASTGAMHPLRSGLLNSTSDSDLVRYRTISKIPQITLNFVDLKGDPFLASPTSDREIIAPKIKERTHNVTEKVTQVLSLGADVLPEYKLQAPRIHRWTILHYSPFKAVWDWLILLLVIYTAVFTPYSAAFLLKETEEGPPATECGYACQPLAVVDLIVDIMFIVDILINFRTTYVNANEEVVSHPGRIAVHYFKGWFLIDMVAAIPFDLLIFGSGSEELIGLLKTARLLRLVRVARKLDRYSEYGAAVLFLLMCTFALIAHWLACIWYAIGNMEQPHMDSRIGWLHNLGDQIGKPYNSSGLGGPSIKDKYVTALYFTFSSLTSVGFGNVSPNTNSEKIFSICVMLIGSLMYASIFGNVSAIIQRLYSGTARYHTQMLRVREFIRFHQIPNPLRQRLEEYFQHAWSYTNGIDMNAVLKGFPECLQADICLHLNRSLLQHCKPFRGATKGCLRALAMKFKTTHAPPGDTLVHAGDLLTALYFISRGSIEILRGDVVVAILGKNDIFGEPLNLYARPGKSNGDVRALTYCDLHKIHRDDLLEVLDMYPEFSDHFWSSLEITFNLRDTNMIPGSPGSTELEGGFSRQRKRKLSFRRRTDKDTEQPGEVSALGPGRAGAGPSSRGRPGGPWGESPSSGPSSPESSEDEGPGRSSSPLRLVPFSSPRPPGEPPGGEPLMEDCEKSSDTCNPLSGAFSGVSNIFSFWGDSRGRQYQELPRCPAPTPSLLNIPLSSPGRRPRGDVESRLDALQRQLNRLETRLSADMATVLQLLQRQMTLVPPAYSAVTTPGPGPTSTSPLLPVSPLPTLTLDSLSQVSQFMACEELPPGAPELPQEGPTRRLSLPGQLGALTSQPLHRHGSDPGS
# Procedure, shortened: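 In vitro hERG current by conventional whole-cell voltage clamp, with MMAE (free payload) tested at concentrations up to 100 μM. Half-maximal inhibitory concentration is estimated from the concentration–inhibition data. The comparator is the mean estimated maximum unbound plasma MMAE concentration in patients after a third 1.25 mg/kg dose, using an unbound fraction of 0.32.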
# P-glycoprotein (P-gp) = conditions: in vitro, cited from earlier work
# OAT1 = conditions: in vitro, cited from earlier work
# plasma proteins [6] = conditions: 3H-MMAE, human plasma; cited from earlier work
# OAT3 = conditions: in vitro, cited from earlier work
# MRP2 = conditions: in vitro, cited from earlier work
# [7] = EV-201 clinical PK of ADC, TAb and free MMAE after enfortumab vedotin 1.25 mg/kg; assay type: in vivo, human; conditions: for AUCd0–14: cycle 1, dose 3, day 15, geometric mean (%CV)
# [8] = tested on: cytochrome P450 (CYP) 3A4; conditions: background statement, no reference given; cited from earlier work
# BSEP = conditions: in vitro, clinically relevant concentrations; cited from earlier work
# OCT2 = conditions: in vitro, cited from earlier work
# OATP1B1 = conditions: in vitro, cited from earlier work
# QTcF interval [9] = assay: EV-102 concentration–QTcF analysis; assay type: in vivo, human; conditions: patients, third dose of enfortumab vedotin 1.25 mg/kg
# BCRP = conditions: in vitro; cited from earlier work
# [10] = Population PK: model-predicted exposures by race/ethnicity; assay type: in vivo, human; conditions: for difference in exposure, lower in Asian patients: cycle 1 AUC0–28d and Cmax, Asian vs non-Asian; for geometric least square mean ratios of Cmax, AUC0–28d and Ctrough lower in Japanese than non-Japanese patients: population PK model-simulated
# plasma proteins [11] = assay: MMAE protein binding in human plasma; assay type: in vitro ADME; conditions: used for unbound Cmax
# [12] = tested on: Nectin-4–expressing malignant solid tumors; assay: AGS-22M6E-11-1 phase I study; assay type: in vivo, human; conditions: for median t½: observed concentrations
# Procedure, shortened: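 First-in-human study in which patients received an intravenous infusion every 3 weeks at 0.6 or 1.2 mg/kg. ADC is measured as antibody carrying any amount of conjugated MMAE. Median half-life is derived from observed ADC concentrations at each dose level. Safety, tolerability and clinical response are assessed per dose cohort.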
# [13] = tested on: mUC and other Nectin-4–expressing malignant solid tumors; assay: EV-101 phase I dose-escalation; assay type: in vivo, human
# [14] = tested on: locally advanced or metastatic urothelial carcinoma; assay: EV-301 phase III: exposure–response for overall survival; assay type: in vivo, human; conditions: enfortumab vedotin range across ADC Cavg quartiles
# [15] = Adverse events in pooled enfortumab vedotin 1.25 mg/kg safety group; assay type: in vivo, human; conditions: for patients with grade 3 or higher TRAEs / patients with serious TRAEs: 1.25 mg/kg safety analysis group; for patients with TRAE grade 3 or higher / patients with serious TRAE: 1.25 mg/kg
# Procedure, shortened: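 Pooled integrated safety dataset (N = 680) from the clinical development program. Patients received monotherapy at 1.25 mg/kg (maximum 125 mg) as a 30-min IV infusion on days 1, 8 and 15 of each 28-day cycle until progression or unacceptable toxicity. Treatment-emergent and treatment-related AEs, including serious events, were tabulated by subgroups of concomitant inhibitor use.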
# [16] = tested on: locally advanced or metastatic urothelial carcinoma; assay: EV-201; assay type: in vivo, human; conditions: upper three ADC Cavg exposure quartiles
# [17] = clinically relevant concentrations
compound,measurement,setting,value
"CC[C@H](C)[C@@H]([C@@H](CC(=O)N1CCC[C@H]1[C@H](OC)[C@@H](C)C(=O)N[C@H](C)[C@@H](O)c1ccccc1)OC)N(C)C(=O)[C@@H](NC(=O)[C@@H](NC)C(C)C)C(C)C [MMAE, monomethyl auristatin E] (H-[NMeV]V[Dil][Dolaproine]-X1)",mean clearance,[1],2.11 L/h
same,increase in AUC0–28d,[2],37%
same,increase in Cmax,[2],31%
same,inhibitor or inducer of CYP3A,CYP3A,neither an inhibitor nor an inducer
same,inhibitor of OCT1,OCT1,not an inhibitor
same,share of excreted MMAE that was excreted in feces,[3],approximately 72%
same,total MMAE administered excreted in feces and urine,[3],approximately 24%
same,Cmax geometric mean,QTcF interval [4],3.94 ng/mL
same,"Predicted dQTcF interval (population mean change in QTcF), mean (SE in table)","QTcF interval [4]; at geometric mean Cmax, 1.25 mg/kg",-3.14 ms
same,inhibitor of OATP1B3,OATP1B3; [17],not an inhibitor
same,substrate of OATP1B3,OATP1B3,not a substrate
same,IC50 estimate relative to mean maximum unbound MMAE concentration,[5]; 100 μM vs 0.002 μM,"approximately 50,000 fold"
same,IC50,"[5]; read-out: half maximal inhibitory concentration, concentrations up to 100 μM",> 100 µM
same,inhibitor of P-gp,P-glycoprotein (P-gp); [17],not an inhibitor
same,substrate of P-gp,P-glycoprotein (P-gp),substrate
same,inhibitor of OAT1,OAT1; [17],not an inhibitor
same,substrate of OAT1,OAT1,not a substrate
same,bound to plasma proteins,plasma proteins [6],67.9–82.2%
same,inhibitor of OAT3,OAT3; [17],not an inhibitor
same,substrate of OAT3,OAT3,not a substrate
same,inhibitor of MRP2,MRP2; [17],not an inhibitor
same,substrate of MRP2,MRP2,not a substrate
same,Mean Cmax,"[7]; across cycles 1 and 2, enfortumab vedotin 1.25 mg/kg",2.4 to 3.9 ng/mL
same,time to peak concentration,[7]; after dosing of enfortumab vedotin 1.25 mg/kg,2 to 3 days
same,Cmax lower than that of ADC,[7]; enfortumab vedotin 1.25 mg/kg,more than 1000 fold
same,metabolizing enzyme,[8],primarily metabolized by cytochrome P450 (CYP) 3A4
same,inhibitor of BSEP,BSEP,not an inhibitor
same,inhibitor of OCT2,OCT2; [17],not an inhibitor
same,substrate of OCT2,OCT2,not a substrate
same,inhibitor of OATP1B1,OATP1B1; [17],not an inhibitor
same,substrate of OATP1B1,OATP1B1,not a substrate
same,mean estimate of maximum unbound MMAE concentration,QTcF interval [9],0.002 μM and 1.26 ng/mL
same,substrate of BCRP,BCRP,not a substrate
same,"difference in exposure, lower in Asian patients",[10],< 11%
same,"geometric least square mean ratios of Cmax, AUC0–28d and Ctrough lower in Japanese than non-Japanese patients",[10],2.7–11.6%
same,unbound fraction,plasma proteins [11],0.32
Enfortumab vedotin: fully human anti–Nectin-4 IgG1 kappa monoclonal antibody conjugated to MMAE via a protease-cleavable maleimidocaproyl valine–citrulline linker,mean clearance,[1],0.11 L/h
same,clinical response,[12]; 0.6 mg/kg and 1.2 mg/kg every 3 weeks,clinical response was not observed
same,median t½,[12]; 1.2 mg/kg intravenous dose,57.4 h
same,median t½,[12]; 0.6-mg/kg dose,39.6 h
same,QT prolongation,"QTcF interval [4]; EV-102, 1.0 or 1.25 mg/kg",No clinically meaningful QT prolongation was observed
same,"slope estimate, dQTcF vs concentration","QTcF interval [4]; EV-102, 1.0 or 1.25 mg/kg",0.539 ms/(μg/mL)
same,Cmax geometric mean,QTcF interval [4],20100 ng/mL
same,maximum tolerated dose,"[13]; EV-101, 0.5–1.25 mg/kg",not identified
same,confirmed objective response rate [ORR],"[13]; EV-101, 1.25-mg/kg dose level",42.9%
same,median OS,[14],11.0–15.2 months
same,AUCd0–14,[7]; listed as ADC,34.7 µg·days/mL
same,patients with grade 3 or higher TRAEs,[15]; mild CYP3A inhibitors,51.1%
same,patients with serious TRAEs,[15]; mild CYP3A inhibitors,20.7%
same,patients with grade 3 or higher TRAEs,[15]; moderate CYP3A inhibitors,61.8%
same,patients with serious TRAEs,[15]; moderate CYP3A inhibitors,28.7%
same,patients with grade 3 or higher TRAEs,[15]; not receiving CYP3A inhibitors,41.5%
same,patients with serious TRAEs,[15]; not receiving CYP3A inhibitors,14.4%
same,patients with TRAE grade 3 or higher,[15]; not receiving P-gp inhibitors,33.3%
same,patients with serious TRAE,[15]; not receiving P-gp inhibitors,10.0%
same,patients with TRAE grade 3 or higher,[15]; receiving P-gp inhibitors,56.8%
same,patients with serious TRAE,[15]; receiving P-gp inhibitors,24.3%
same,ORR (complete and partial responses),[16],55–64%
same,"difference in exposure, lower in Asian patients",[10],< 11%
same,"geometric least square mean ratios of Cmax, AUC0–28d and Ctrough lower in Japanese than non-Japanese patients",[10],2.7–11.6%
"TAb: analyte: fully conjugated, partially conjugated, and unconjugated antibody after enfortumab vedotin administration",geometric mean ratio (GMR) of accumulation,[7]; after repeat enfortumab vedotin dosing,1.1
same,AUCd0–14,[7],98.1 µg·days/mL
same,"average Ctrough, TAb relative to ADC",[7]; end of cycle 1,approximately 5.5 fold
